The source made the active and inactive calls. The rule behind the calls is not given here.
Assays:
CCRF-CEM = experiment: Cytotoxicity against human CCRF-CEM cells; format: functional; details: for TGI: read-out: pTGI
A-431 [1] = experiment: Induction of oxidative stress in human A431 cells assessed as increase in hydrogen peroxide free radical production after 1 hr by DCF-based fluorescence spectrophotometric analysis; format: functional, cell-based
Outline: (§1)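 Cells were seeded at 10^5 per well and given graded compound concentrations for 1 h. They were then loaded with DHE or DCF probe for 30 min in the dark. Fluorescence was read immediately: DHE ex 540/em 600 nm; DCF ex 485/em 528 nm. Results were expressed as arbitrary units per 10^5 cells.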

HUVEC [2] = experiment: Induction of oxidative stress in human HUVEC cells assessed as increase in superoxide free radical production after 1 hr by DHE-based by fluorescence spectrophotometric analysis; format: cell-based; outline: as §1
A-431 [3] = experiment: Induction of oxidative stress in human A431 cells assessed as increase in superoxide free radical production after 1 hr by DHE-based by fluorescence spectrophotometric analysis; format: functional, cell-based; outline: as §1
HUVEC [4] = experiment: Induction of oxidative stress in human HUVEC cells assessed as increase in hydrogen peroxide free radical production after 1 hr by DCF-based fluorescence spectrophotometric analysis; format: cell-based; outline: as §1
MCF7 [5] = experiment: Induction of Cell cycle arrest in human MCF7 cells assessed as G2/M phase cells at IC50 concentration after 24 hrs by PI-staining based flow cytometric analysis (reference value: 13%); format: functional
Outline: (§2)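 MCF-7 cells (10^6) were treated for 24 h, with methanol as the vehicle control. Cells were fixed in cold 70% methanol at 4 °C for one day, washed with PBS, and permeabilized with 0.1% saponin in PBS. They were stained with propidium iodide plus RNase for 30 min. DNA content was read by flow cytometry, giving percentages of cells per cell-cycle phase.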

MCF7 [6] = experiment: Induction of Cell cycle arrest in human MCF7 cells assessed as S phase cells at IC50 concentration after 24 hrs by PI-staining based flow cytometric analysis (reference value: 19%); format: functional; outline: as §2
MCF7 [7] = experiment: Induction of oxidative stress in human MCF7 cells assessed as decrease in GSH level at 5 uM after 1 hr by DTNB assay relative to control; format: functional; design: scale not given: the % may be the effect or the level left
Outline: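 MCF-7 cells (10^6) were treated for 1 h at 37 °C, trypsinized, and washed twice with cold PBS. GSH was extracted with chilled 5% metaphosphoric acid at 4 °C for 2 h, then the lysate was centrifuged. Supernatant was mixed with 0.2 M sodium phosphate pH 8.0 and 0.04 mM DTNB for 10 min at room temperature. Absorbance was read at 412 nm against a reagent blank, and GSH was quantified from a standard curve.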

MCF7 [8] = experiment: Induction of Cell cycle arrest in human MCF7 cells assessed as G0/1 phase cells at IC50 concentration after 24 hrs by PI-staining based flow cytometric analysis (reference value: 68%); format: functional; outline: as §2

| Compound | GI50 (CCRF-CEM) | LC50 (CCRF-CEM) | TGI (CCRF-CEM) | Activity (A-431 [1]) | Activity (HUVEC [2]) | Activity (A-431 [3]) | Activity (HUVEC [4]) | Activity (MCF7 [5]) | Activity (MCF7 [6]) | Activity (MCF7 [7]) | Activity (MCF7 [8]) |
| --- | --- | --- | --- | --- | --- | --- | --- | --- | --- | --- | --- |
| CC1=C(SCCC(=O)OC(C[Se]C2=C(C)C(=O)c3ccccc3C2=O)C(=O)NCCCCCC(=O)OCc2ccccc2)C(=O)c2ccccc2C1=O (centres undefined) | 2.82 µM | > 100 µM | > 100 µM | Active | Non-toxic | Active | Non-toxic | – | – | – | – |
| CC1=C([Se]CC(OC(=O)[C@@H](CO)NC(=O)OC(C)(C)C)C(=O)NC(C)(C)C)C(=O)c2ccccc2C1=O (some centres undefined) | 0.525 µM | > 100 µM | > 100 µM | – | – | – | – | 12% | 7.7% | 59% | 80% |
